According to ChEMBL document CHEMBL1141277, “New phenylpropenoids, bis(1-phenylethyl)phenols, bisquinolinone alkaloid, and anti-inflammatory constituents from Zanthoxylum integrifoliolum” (J Nat Prod, 2007):

Tested on: Neutrophil
Test: Antiinflammatory activity in human neutrophils assessed as fMLP-induced superoxide release after 5 mins by spectrometry
Format: functional, cell-based
Outline: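 Neutrophils isolated from venous blood of healthy volunteers (20–35 years) by double-gradient Ficoll–Hypaque centrifugation, with hypotonic lysis of red cells. Cells at 1 × 10^6 cells/mL pretreated with test agents (100 µmol/L) at 37 °C for 5 min. Then stimulated with fMLP (1 µmol/L) with ferricytochrome c (0.5 mg/mL). Extracellular O2•– read continuously at 550 nm. Inhibition % = [(control−resting)−(compound−resting)]/(control−resting) × 100.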

Row | SMILES | IC50
1 | COc1cc(/C=C/CO)ccc1OCC=C(C)C | > 100 µM
2 | CC(C)=CCc1cc(/C=C/CO)ccc1O | 75.1 µM
3 | CC(c1ccccc1)c1ccc(O)c(C(C)c2ccccc2)c1 (centres undefined) | > 100 µM
4 | COc1cc([C@@H]2Oc3c(OC)cc(/C=C/CO)cc3[C@H]2CO)cc(OC)c1O | 11.8 µM
5 | COc1cc([C@H]2Oc3c(OC)cc(/C=C/C=O)cc3[C@@H]2CO)ccc1O | 31.9 µM
6 | C[C@H](c1ccccc1)c1cccc([C@@H](C)c2ccccc2)c1O | > 100 µM
7 | Cn1c(=O)c2c(c3ccccc31)OC(C)(C)C=C2 | 4.28 µM
8 | CC(C)(O)[C@H](O)COc1ccc(/C=C/CO)cc1 | 32.5 µM
9 | COc1cc([C@H]2Oc3c(OC)cc(/C=C/C=O)cc3[C@@H]2CO)cc(OC)c1O | 19.3 µM
10 | Cn1c(=O)c2c(c3ccccc31)O[C@]1(C)C[C@@H]3c4c(c5ccccc5[nH]c4=O)OC(C)(C)[C@H]3[C@H]2C1 | > 100 µM
11 | CC(C)=CCOc1ccc(/C=C/CO)cc1 [EVOFOLIN C] | 9.64 µM
12 | COc1cc2ccc(=O)oc2c(OC)c1OC [FRAXIDIN METHYL ETHER] | 47.1 µM
13 | COc1c2ccoc2nc2c(OC)cccc12 [GAMMA-FAGARINE] | > 100 µM
14 | COc1c2[nH]c3occc3c(OC)c-2ccc1=O [HAPLOPINE] | 57.3 µM
15 | CC(C)Cc1ccc(C(C)C(=O)O)cc1 (centres undefined) [IBUPROFEN] | 32.5 µM
16 | COc1cc2oc(=O)ccc2cc1O [ISOSCOPOLETIN] | 77.5 µM
17 | Cn1c(=O)c2c(c3ccccc31)OC(C)(C)[C@@H]1[C@@H]2C[C@]2(C)C[C@H]1c1c(c3ccccc3n(C)c1=O)O2 [PARAENSIDIMERIN C] | > 100 µM
18 | COc1cc2ccc(=O)oc2cc1OC [SCOPARONE] | > 100 µM
19 | COc1cc(C=O)cc(OC)c1O [SYRINGALDEHYDE] | > 100 µM
